Screens: PubChem, several laboratories
proCasp7 act: counter-screen for procaspase-3 activators: activators of human procaspase-7 | P55210 | recombinant procaspase-7, Ac-DEVD-pNA absorbance 405 nm; D23A/D198A/D206A triple mutant, cannot self-cleave; scale: DMSO 0, 5 µM enzyme 100 | activation, % at 8.5 µM | 330,000 compounds, 0.093% hits | AID 463210;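 active means percent activation above the screen-wide mean plus 3 SD, cut at about 25% in these data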
Target sequence (P55210 whole entry D23A/D198A/D206A): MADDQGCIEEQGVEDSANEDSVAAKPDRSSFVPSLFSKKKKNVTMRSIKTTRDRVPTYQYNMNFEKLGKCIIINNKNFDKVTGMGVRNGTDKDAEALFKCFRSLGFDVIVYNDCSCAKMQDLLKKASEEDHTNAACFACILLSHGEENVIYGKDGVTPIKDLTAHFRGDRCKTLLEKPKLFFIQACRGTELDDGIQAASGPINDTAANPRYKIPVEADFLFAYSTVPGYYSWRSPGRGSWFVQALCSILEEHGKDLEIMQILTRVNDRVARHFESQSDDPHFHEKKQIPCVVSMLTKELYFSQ
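Assay system – Uncleavable procaspase-7 mutant enzyme · Quantity – 2 µM procaspase-7 mutant as dispensed · Times – 1 h preincubation, 2 h reaction · Dosing – single nominal 8.5 µM compound dose, 0.8% DMSO final · Buffer or medium – Zinc-free 50 mM HEPES buffer, pH 7.4, with NaCl and Triton X-100 · Detection – Epi-absorbance of released pNA at 405 nm, two timepoints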
PolyA inh: inhibitors of polyadenylation in S. cerevisiae. AID 1875. activity score, % at 12 µM. S. cerevisiae SKY197-pL101 polyadenylation reporter, beta-gal luminescence; efflux-impaired pdr1/pdr3 knockout yeast; score 100 = 6 SD above DMSO. 300,000 compounds, 0.02% hits;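 active means lowest replicate activity score at least 50, where 100 means six control SD above control mean; inconclusive means lowest score under 50 but half or more replicates reach 50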;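 further: yeast exposed to compound for 9 h at 30 °C; higher score means more reporter readthrough which indicates perturbed polyadenylation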
procasp3 activ: activators of human procaspase-3; recombinant procaspase-3 D3A, Ac-DEVD-pNA absorbance 405 nm; AID 463141; 330,000 compounds, 0.11% hits; P42574; activation, % at 8.5 µM;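 active means activation above the mean of all tested compounds plus 3 SD, cut at about 21% in these data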
Target sequence (P42574 whole entry D9A/D28A/D175A): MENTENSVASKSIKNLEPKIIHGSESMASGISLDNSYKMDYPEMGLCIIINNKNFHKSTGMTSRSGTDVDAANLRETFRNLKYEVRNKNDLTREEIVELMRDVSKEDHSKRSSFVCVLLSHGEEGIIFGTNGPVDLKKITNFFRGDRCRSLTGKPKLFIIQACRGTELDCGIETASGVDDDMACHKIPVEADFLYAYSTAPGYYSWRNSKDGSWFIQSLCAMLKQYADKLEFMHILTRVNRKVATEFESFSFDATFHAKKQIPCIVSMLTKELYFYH
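Assay system – Procaspase-3 D3A mutant · Benchmarks – DMSO low control, extra-enzyme high control · Technique – 405 nm absorbance of p-nitroaniline, reads at 0 and 120 min · Doses – 8.5 µM nominal · Measure – % activation between DMSO and enzyme-spiked controls · Also added – Ac-DEVD-pNA chromogenic peptide substrate · Schedule – 1 h compound preincubation, 2 h substrate hydrolysis at 25 °C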
AHR activator: activates the human aryl hydrocarbon receptor; AHR-responsive luciferase reporter cells, luminescence; activation, % at 5 µM; 320,000 compounds, 2.5% hits; AID 2796; in the data active means activation above about 47%
Large screens that a line does not name were inactive. This is a sample that favours compounds with a hit; in the whole collection about 2.6% have one here.

Cc1ccc(-n2nc(CC#N)c(C#N)c2N)cc1Cl	AHR activator 68.1
CC12CCC(=O)N1C(C(=O)Nc1nnc(SCc3ccc(F)cc3)s1)CS2 (stereo not given)	none
CC(=O)Cc1cc(O)c2ccccc2c1OC(=O)c1ccc(Br)cc1	AHR activator 69.1
COC(=O)c1ccc(OCC(=O)NC2CCCCCC2)cc1	none
O=C(NC1CCC(O)CC1)C1CCN(S(=O)(=O)c2c(Cl)cccc2Cl)CC1 (stereo not given)	none (no result: PolyA inh)
CCOc1ccc(NC(=O)Nc2ccc3nsnc3c2)cc1	none
CC(Nc1n[nH]c(=O)[nH]c1=O)C(=O)N/N=C/c1cccs1 (stereo not given)	none
O=C(Nc1ccc2c(c1)OCCO2)Nc1ccc2c(c1)OCO2	none
Cn1c(=O)c(/C=C/c2ccccc2)nc2ccccc21	AHR activator 53.1
CS(=O)(=O)N1CCN(c2ncnc3c2cnn3-c2ccccc2)CC1	none
O=C(NCCc1ccc(C(F)(F)F)cc1)C1CCC(=O)N(CCCN2CCCC2=O)C1 (stereo not given)	none
Cc1cc(C)cc(NC(=S)Nc2cccc3ccccc23)c1	AHR activator 69
COc1c2c(nc3occc13)C(CC=C(C)C)(OC)C(OC(C)=O)CC2 (stereo not given)	AHR activator 72.5
Cc1ccc(C)c(-c2csc(NC(=O)C3=COCCO3)n2)c1	none
c1ccc2c(c1)OCCOCCOc1ccccc1OCCOCCO2	AHR activator 64
O=C(NN1C(=O)c2cc(Br)ccc2NC1c1ccccc1Cl)c1ccncc1 (stereo not given)	AHR activator 48.5
Cc1nn(-c2ccc(Cl)cc2)c2sc(C(=O)c3c(N)n(C)c(=O)n(C)c3=O)cc12	AHR activator 47
C/C(=N\NC(=O)C1CC1)c1ccc(C)cc1C	none
Cc1ccc(NC(=S)Nc2cccc3ccccc23)cc1	none
Cc1ccc(-c2csc3nc(-c4ccncc4)[nH]c(=O)c23)cc1	none
S=c1nc(-c2ccccc2)[nH]n1-c1ccccc1	AHR activator 108.2
Nc1cc(Nc2ccc(Br)cc2)nc(N)n1	AHR activator 62
O=C(NNC(=S)NCc1ccccc1)c1ccc2c(c1)OCO2	none
CCn1c(COc2ccccc2)nnc1SCC(=O)NC1CC1	none
COC(=O)c1ccc(CN2CCC(n3nccc3NC(=O)C3CC3)CC2)cc1	none
COc1ccc(NC(=O)/C=C/c2ccccc2[N+](=O)[O-])c(OC)c1	AHR activator 76.8
COc1ccc(C(=O)O/N=C(\N)c2ccccc2)cc1OC	none
CCCC(C)NC(=O)CSc1nc2ccc(C)cc2[nH]1 (stereo not given)	AHR activator 51.0
CCn1c2ccc(F)cc2c2nc3ccccc3nc21	AHR activator 58.5
COc1ccc(OC)c(Nc2nc(N(C)c3ccccc3)nc(N)c2[N+](=O)[O-])c1	none
COc1cccc(C(=O)Nc2c(F)cccc2F)c1	none
COCCC(=O)N1CCC(Oc2ccc(C(=O)NCc3nccn3C)cc2)CC1	none
COc1ccc(/C(C)=N/Nc2nc3ccccc3n3cnnc23)cc1OC	AHR activator 61.1
COc1ccc(NC(=O)C2CCC(C(C)(C)C)CC2)cc1S(=O)(=O)N1CCOCC1 (stereo not given)	none (no result: PolyA inh)
OCCCc1nc2n(n1)C(c1cccs1)C=C(c1ccc(Br)cc1)N2 (stereo not given)	none
Cc1nn(-c2ccc(Cl)cc2)c2sc(C(=O)N3CCN(c4ccccn4)CC3)cc12	AHR activator 77
Cn1ccsc1=NC(=O)c1ccccc1OC(F)F	AHR activator 71
Cc1oc(-c2ccccc2F)nc1CS(=O)CC(=O)NCc1ccc2c(c1)OCO2 (stereo not given)	AHR activator 50
CN(C)/C=C/C(=O)c1cnc(-c2ccccc2Cl)s1	AHR activator 57
N#Cc1ccccc1OCC(=O)Nc1nnc(C2CC2)s1	AHR activator 64.4 (no result: PolyA inh)
Cc1sc2nc(CSCC(=O)Nc3ccc(C(F)(F)F)cc3)[nH]c(=O)c2c1C	AHR activator 59 (no result: PolyA inh)
COc1cccc(CN(C)C(=O)CN2C(=O)NC(c3ccccc3)(c3ccccc3)C2=O)c1	none (no result: PolyA inh)
NC(c1ccccc1)c1cccnc1 (stereo not given)	none
COc1cccc(/C=N/n2c(SC)nnc2-c2ccccc2)c1O	none
O=C(NC1=NCCS1)c1ccccc1OCc1ccccc1Cl	none
O=C(O)/C(=C\C(=O)c1ccccc1)Nc1ccccc1	none
O=C(Nc1nccs1)c1cn2ccccc2n1	AHR activator 62
Cc1noc(/C=C/Nc2ccc(F)cc2F)c1[N+](=O)[O-]	AHR activator 64.0
Cc1oc(-c2ccccc2)cc1C(=O)NCc1ccncc1	none
CCN1CCN(C(=O)CN(CC)S(=O)(=O)c2ccc3ccccc3c2)CC1	none
CCOC(=O)c1cc(-c2ccc(OC(F)F)cc2)nc2nc(SC)[nH]c(=O)c12	none
CCCCCCn1c(O)c(/C=C2\C=NN=C2c2ccccc2)sc1=S	none
COc1ccc(C(=O)Nc2cc(C)on2)c(OC)c1	none
COc1ccc(CNC(=O)Cn2ncn3cccc3c2=O)cc1	AHR activator 71.2
O=C(Nc1ccc2c(c1)OCO2)Oc1ccccc1	AHR activator 88.5
Cc1ccc(-n2ncc3c(NNC(=O)c4cccs4)ncnc32)cc1	none
O=C(CSc1ccc(C(F)(F)F)cc1[N+](=O)[O-])Nc1ccccc1	AHR activator 48
CC(C)(C)n1[nH]c2c3c(ccc2c1=O)C(=O)c1ccccc1C3=O	AHR activator 50.3
COc1ccc2nc(NNC(=O)COc3ccccc3)sc2c1	AHR activator 71.5
CSc1cccc(NC(=S)NC(=O)CCc2ccccc2)c1	AHR activator 54
O=[N+]([O-])c1cccc(-c2ccc(/C=N/NC(=S)Nc3ccccc3)o2)c1	AHR activator 65
Cc1cc(NCCCN2CCOCC2)n2ncc(-c3ccccc3)c2n1	none
FC(F)(F)c1cc(-c2ccco2)nc(NCc2cccnc2)n1	none
COc1ccc(S(=O)(=O)Nc2ccc(C)cn2)cc1	none
Cc1ccc(NC(=O)Nc2nc3ccccc3s2)cc1NC(=O)Nc1nc2ccccc2s1	AHR activator 53.8
COc1ccc(C2=NS(=O)(=O)N(C)C(C(=O)Nc3ccc4c(c3)OCO4)=C2)cc1OC	none
COc1ccc(/C=N/Nc2nonc2N)cc1OC	none
Cc1ccc(S(=O)(=O)N2CCN(C(=O)c3sccc3-c3ccccc3)CC2)cc1	none
CN1C(=O)/C(=C/c2ccccc2OCc2cccc(F)c2)N(C)C1=S	AHR activator 50.4
CN=c1sc2ccccc2n1CC(O)c1ccccc1 (stereo not given)	AHR activator 63
CCOC(=O)c1ccc(NC(=O)CSc2nnc(CNc3ccc(OC)cc3)n2C)cc1	AHR activator 59
O=C(COc1ccc(F)cc1)NNC(=O)Cn1ccc(C(F)(F)F)n1	none (no result: PolyA inh)
Cc1ccc(C(=O)N/C(=C\c2ccc(-c3cccc([N+](=O)[O-])c3)o2)C(=O)NC(C)(C)C)cc1	AHR activator 55.9
O=C(COC(=O)/C=C/c1cccs1)NC(=O)Cc1ccccc1	none
c1ccc(OCC2CCNCC2)nc1	none
Cc1cccc(N/N=C2/COC(C)(C)CC2=O)c1	none
